What all share (type): functional
Test [1] concerns Escherichia coli. In words: Antibacterial activity against Escherichia coli Top10.
For test [2], the system named is Acinetobacter baumannii. In words: Antibacterial activity against Acinetobacter baumannii BM4652. The procedure, abridged: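 MIC by Etest on Mueller-Hinton agar; interpretation by Comité de l'Antibiogramme de la Société Française de Microbiologie breakpoints. A. baumannii BM4652 is the recipient strain used in conjugation with BM4674 (solid medium; transconjugants selected on apramycin 80 μg/ml plus ceftazidime 16 μg/ml). MIC values in μg/ml.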

Test [3] relates to Acinetobacter baumannii. Put plainly: Antibacterial activity against Acinetobacter baumannii BM4674 isolated from the tibia fracture of a patient by Etest method. The procedure, abridged:
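MICs read by Etest gradient strips on Mueller-Hinton agar against the clinical isolate (Nancy, France, September 2008); reported in μg/ml and interpreted with Comité de l'Antibiogramme de la Société Française de Microbiologie breakpoints.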

In test [4] the test system is Escherichia coli. Put plainly: Antibacterial activity against ESBL-positive Escherichia coli Top10 harboring plasmid AT517.
Test [5] concerns Escherichia coli. Put plainly: Antibacterial activity against […] OmpF and OmpC porin-deficient Escherichia coli HB4 harboring plasmid AT517.
Test [6] relates to Acinetobacter baumannii. In words: Antibacterial activity against Acinetobacter baumannii BM4652 harboring plasmid IP847.
Test [7] has as its system Escherichia coli. In words: Antibacterial activity against […] OmpF and OmpC porin-deficient Escherichia coli HB4.

Values after ≈ are worked out from the molar mass of the structure shown.

Consider `C[C@H]1[C@H](NC(=O)/C(=N\OC(C)(C)C(=O)O)c2csc(N)n2)C(=O)N1S(=O)(=O)O` [AZTREONAM], for which the MIC against Escherichia coli [1] is 0.125 µg/mL (≈ 0.287 µM); in the test on Acinetobacter baumannii [2], 1 µg/mL (≈ 2.3 µM); against Acinetobacter baumannii [3] it was > 256 µg/mL; in the test with Escherichia coli [4], 24 µg/mL (≈ 55.1 µM); against Escherichia coli [5] it was 48 µg/mL (≈ 110 µM); against Acinetobacter baumannii [6] it was > 256 µg/mL. Also, in the test on Escherichia coli [7], it took 0.75 µg/mL (≈ 1.72 µM) to inhibit growth (MIC).
For `CO/N=C(\C(=O)N[C@@H]1C(=O)N2C(C(=O)[O-])=C(C[N+]3(C)CCCC3)CS[C@H]12)c1csc(N)n1` [CEFEPIME], the MIC with Escherichia coli [1] is 0.032 µg/mL (≈ 0.0666 µM); against Acinetobacter baumannii [2], 0.19 µg/mL (≈ 0.395 µM); with Acinetobacter baumannii [3], > 256 µg/mL; in the test with Escherichia coli [4], 2 µg/mL (≈ 4.16 µM); with Escherichia coli [5] it was 96 µg/mL (≈ 200 µM); against Acinetobacter baumannii [6] it was 64 µg/mL (≈ 133 µM). For the same compound, the MIC against Escherichia coli [7] turned out to be 0.5 µg/mL (≈ 1.04 µM).
Turning to `CO/N=C(\C(=O)N[C@@H]1C(=O)N2C(C(=O)O)=C(COC(C)=O)CS[C@H]12)c1csc(N)n1` [CEFOTAXIME], the MIC in the test with Escherichia coli [1] is 0.064 µg/mL (≈ 0.141 µM); against Acinetobacter baumannii [2], 1 µg/mL (≈ 2.2 µM); with Acinetobacter baumannii [3] it was > 256 µg/mL; in the test on Escherichia coli [4], > 256 µg/mL; against Escherichia coli [5] it was > 256 µg/mL; against Acinetobacter baumannii [6], > 256 µg/mL. This compound gave a minimal inhibitory concentration (MIC) against Escherichia coli [7] of 0.5 µg/mL (≈ 1.1 µM).
As to `CO[C@@]1(NC(=O)Cc2cccs2)C(=O)N2C(C(=O)O)=C(COC(N)=O)CS[C@@H]21` [CEFOXITIN], the MIC is 6 µg/mL (≈ 14 µM) in the test with Escherichia coli [1]; 8 µg/mL (≈ 18.7 µM) against Acinetobacter baumannii [2]; 192 µg/mL (≈ 449 µM) in the test with Acinetobacter baumannii [3]; 6 µg/mL (≈ 14 µM) in the test on Escherichia coli [4]; > 256 µg/mL against Escherichia coli [5]; 12 µg/mL (≈ 28.1 µM) with Acinetobacter baumannii [6]. Moreover, in the test with Escherichia coli [7], the minimal inhibitory concentration (MIC) is 96 µg/mL (≈ 225 µM).
With `CC(C)(O/N=C(\C(=O)N[C@@H]1C(=O)N2C(C(=O)[O-])=C(C[n+]3ccccc3)CS[C@H]12)c1csc(N)n1)C(=O)O` [CEFTAZIDIME], the MIC against Escherichia coli [1] is 0.75 µg/mL (≈ 1.37 µM); against Acinetobacter baumannii [2] it was 1.5 µg/mL (≈ 2.74 µM); against Acinetobacter baumannii [3], > 256 µg/mL; against Escherichia coli [4], > 256 µg/mL; against Escherichia coli [5], > 256 µg/mL; in the test with Acinetobacter baumannii [6], > 256 µg/mL. In the test with Escherichia coli [7], this compound came in with a minimal inhibitory concentration (MIC) of 0.5 µg/mL (≈ 0.915 µM).
Turning to `C[C@@H](O)[C@H]1C(=O)N2C(C(=O)O)=C(SCCNC=N)C[C@H]12` [IMIPENEM ANHYDROUS], the MIC against Escherichia coli [1] stood at 0.19 µg/mL (≈ 0.635 µM); in the test on Acinetobacter baumannii [2], 0.125 µg/mL (≈ 0.418 µM); against Acinetobacter baumannii [3] it was 4 µg/mL (≈ 13.4 µM); against Escherichia coli [5], 8 µg/mL (≈ 26.7 µM); in the test on Acinetobacter baumannii [6], 0.75 µg/mL (≈ 2.51 µM); in the test with Escherichia coli [7], 0.125 µg/mL (≈ 0.418 µM).
Take `C[C@@H](O)[C@H]1C(=O)N2C(C(=O)O)=C(S[C@@H]3CN[C@H](C(=O)N(C)C)C3)[C@H](C)[C@H]12` [MEROPENEM]: the MIC in the test with Escherichia coli [1] is 0.016 µg/mL (≈ 0.0417 µM); against Acinetobacter baumannii [2], 0.064 µg/mL (≈ 0.167 µM); with Acinetobacter baumannii [3], 6 µg/mL (≈ 15.6 µM); against Escherichia coli [4], 0.047 µg/mL (≈ 0.123 µM); in the test on Escherichia coli [5], 4 µg/mL (≈ 10.4 µM); against Acinetobacter baumannii [6], 1.5 µg/mL (≈ 3.91 µM). This compound also registered an MIC against Escherichia coli [7] of 0.25 µg/mL (≈ 0.652 µM).

What is called MIC is the smallest concentration in the dilution series that meets the test's criterion for growth inhibition. A high value points to a less susceptible organism.

Source of the values: ChEMBL document CHEMBL1649533, “GES-11, a novel integron-associated GES variant in Acinetobacter baumannii” (2009).
